Test results reported in ChEMBL document CHEMBL1121866, “Synthesis of 5'-thymidinyl bis(1-aziridinyl)phosphinates as antineoplastic agents” (1981).

Experiments:
Format in all cases: functional
Mus musculus [1] = test: Compound was evaluated for antitumor activity against L1210 leukemia in mice by W screener test at a dose of 500 mg/kg
Outline: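 L1210 leukemia in mice, run at Virginia Commonwealth University by G. L. Wampler at higher dose levels, following NCI standard assay guidelines. Activity is reported as survival % T/C.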

Mus musculus [2] = test: Compound was evaluated for antitumor activity against P-388 leukemia in mice by NCI screener test at a dose of 50 mg/kg
Outline: (§1)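 Tested in mice bearing L1210 or P-388 leukemia in the National Cancer Institute screening program under NCI standard assay protocols. Read-out is survival as % T/C, treated versus control, at each dose level.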

Mus musculus [3] = test: Compound was evaluated for antitumor activity against L1210 leukemia in mice by W screener test at a dose of 250 mg/kg
Mus musculus [4] = test: Compound was evaluated for antitumor activity against P-388 leukemia in mice by NCI screener test at a dose of 25 mg/kg; outline: as §1
Mus musculus [5] = test: Compound was evaluated for antitumor activity against P-388 leukemia in mice by NCI screener test at a dose of 200 mg/kg; outline: as §1
Mus musculus [6] = test: Compound was evaluated for antitumor activity against L1210 leukemia in mice by NCI screener test at a dose of 200 mg/kg; outline: as §1
Mus musculus [7] = test: Compound was evaluated for antitumor activity against P-388 leukemia in mice by NCI screener test at a dose of 100 mg/kg; outline: as §1
Mus musculus [8] = test: Compound was evaluated for antitumor activity against L1210 leukemia in mice by NCI screener test at a dose of 50 mg/kg; outline: as §1
Mus musculus [9] = test: Compound was evaluated for antitumor activity against L1210 leukemia in mice by NCI screener test at a dose of 100 mg/kg; outline: as §1

`CC(=O)O[C@H]1C[C@H](n2cc(C)c(=O)[nH]c2=O)O[C@@H]1CO[P+]([O-])(N1CC1)N1CC1` showed a T/C (Mus musculus [1]) of 111%, a T/C (Mus musculus [2]) of 112% and a T/C (Mus musculus [3]) of 111%. The T/C (Mus musculus [4]) was 104%, the T/C (Mus musculus [5]) was 142% and the T/C (Mus musculus [6]) was 112%. It also gave a T/C (Mus musculus [7]) of 124% and a T/C (Mus musculus [8]) of 107%.

In the case of `Cc1cn([C@H]2C[C@H](O)[C@@H](CO[P+]([O-])(N3CC3)N3CC3)O2)c(=O)[nH]c1=O`, the T/C (Mus musculus [9]) is reported as 100%, the T/C (Mus musculus [6]) is reported as 94% and the T/C (Mus musculus [8]) is reported as 107%.

Compound `Cc1cn([C@H]2C[C@H](O)[C@@H](CO[P+]([O-])(N3CC3(C)C)N3CC3(C)C)O2)c(=O)[nH]c1=O` (stereo partly drawn) has a T/C (Mus musculus [9]) of 105%, a T/C (Mus musculus [6]) of 124% and a T/C (Mus musculus [8]) of 94%.

Work on `CC(=O)O[C@H]1C[C@H](n2cc(C)c(=O)[nH]c2=O)O[C@@H]1CO[P+]([O-])(N1CC1(C)C)N1CC1(C)C` (stereo partly drawn) yielded a T/C (Mus musculus [1]) of 137%, a T/C (Mus musculus [2]) of 138% and a T/C (Mus musculus [3]) of 125%. It also gave a T/C (Mus musculus [9]) of 112%, a T/C (Mus musculus [4]) of 110% and a T/C (Mus musculus [5]) of 154%. For the same compound, the T/C (Mus musculus [6]) was 123%, the T/C (Mus musculus [7]) was 141% and the T/C (Mus musculus [8]) was 110%.
